Assay outcomes: PubChem, several laboratories
HGIII-sPLA2 inh – human group III sPLA2 inhibitors, primary screen, biochemical, QFRET, BODIPY PC-A2 liposome substrate | Group 3 secretory phospholipase A2 (Homo sapiens), Q9NZ20 | QFRET BODIPY PC-A2 liposome hydrolysis, fluorescence | 370,000 tested, 0.56% active | inhibition, % at 12.2 µM;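 active = inhibition above mean plus 3 SD of compounds lying within the high and low control bounds, cut at about 19% in these data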;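 also: 0% = median of test compound wells and 100% = no enzyme DMSO wells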
Bfl-1 A1 inh – caspase 3/7 activation in MEF A1-2A-BIM cells, primary screen, A1 inhibitor project, cell-based, luminescence, HTS; AID 2462, 2010; Caspase-Glo 3/7 luminescence, 3 h; percent of clofoctol response, vehicle zero; caspase activation, % (no concentration beside the values); 330,000 tested, 0.066% active;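 active = over half of replicate activation scores above 10%, or exactly half above 10 with the replicate mean above 10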
NTR1 ag – agonists of human NTR1, primary screen, imaging, U2OS cells, beta-arrestin-GFP, high content; Neurotensin receptor type 1 (Homo sapiens), P30989; NTR1-U2OS beta-arrestin-GFP spot imaging, agonist mode; activation, % at 20 µM; 330,000 tested, 0.17% active;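 active = activation at or above 40% of the spot to cytoplasm intensity ratio, with at least 20 cells analyzed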;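 also: 0% = DMSO without peptide and 100% = 100 nM NTR1 peptide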
Target sequence (P30989 whole entry, looked up): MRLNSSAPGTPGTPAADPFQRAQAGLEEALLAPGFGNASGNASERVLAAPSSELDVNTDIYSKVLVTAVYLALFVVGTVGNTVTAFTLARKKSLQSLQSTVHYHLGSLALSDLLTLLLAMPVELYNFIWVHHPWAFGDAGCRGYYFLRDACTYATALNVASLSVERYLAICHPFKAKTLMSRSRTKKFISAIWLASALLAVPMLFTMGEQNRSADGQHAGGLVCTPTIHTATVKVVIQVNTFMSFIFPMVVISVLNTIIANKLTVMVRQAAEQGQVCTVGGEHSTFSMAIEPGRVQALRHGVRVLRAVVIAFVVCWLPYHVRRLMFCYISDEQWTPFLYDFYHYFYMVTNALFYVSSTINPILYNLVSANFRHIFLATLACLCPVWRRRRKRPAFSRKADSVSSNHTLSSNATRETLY
Granule exo inh – LAMP-1 surface exposure blockers, TALL-104 cells – cell-based, flow cytometry, MLPCN library, primary screen. inhibition, % at 10 µM. TALL-104 LAMP-1 surface exposure; cells stimulated with thapsigargin and PMA. 360,000 tested, 0.66% active;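 active = inhibition above about 55%, limit read from the data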
MC4R ag barr – MC4R agonists recruiting beta-arrestin, primary screen, cell-based, luminescence, agonist arm of biased-ligand search; Melanocortin receptor 4 (Homo sapiens), P32245; U2OS MC4R beta-arrestin complementation; percent of melanotan II response, DMSO zero; activation, % at 8.9 µM; 360,000 tested, 0.98% active; AID 540308, 2011;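 active = activation above a per-plate cutoff, the mean activation of sample wells on that plate plus 3 SD, cut at about 8% in these data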
MC4R antagonist – MC4R antagonists of cAMP signaling, primary screen, cell-based, TR-FRET, antagonist arm of biased-ligand search; 360,000 tested, 0.48% active; MC4R-expressing cells, MTII-stimulated cAMP, LANCE TR-FRET; inhibition, % at 6.5 µM; AID 540295, 2011; Melanocortin receptor 4 (Homo sapiens), P32245;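 active = inhibition above its plate's cutoff, the mean of tested wells on that plate plus 3 SD, cut at about 29% in these data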;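 also: 0% = Melanotan II alone and 100% = Melanotan II plus saturating MCL0020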
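Material: human MC4R-expressing U2OS cells. Probe or stimulus: Melanotan II challenge. Dosing: 6.5 µM single dose. Times: 30-min compound, 1-h challenge, 1-h detection, room temperature. Technique: TR-FRET with Eu-cAMP and labeled anti-cAMP, 671 nm. Replication: singlicate.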
sPLA2 confirm – human group III sPLA2 inhibitors, confirmation, biochemical, QFRET, triplicate; shares compounds with HGIII-sPLA2 inh; recombinant hGIII-sPLA2, BODIPY PC-A2 QFRET fluorescence; inhibition, % at 12.2 µM; 2,000 tested, 34% active;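 active = mean inhibition across triplicates above the hit cutoff set in the earlier primary screen, cut at about 19% in these data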;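 also: 0% = enzyme with DMSO and 100% = DMSO wells lacking enzyme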
535nm interf – 535nm fluorescence optical interference, confirmation, artefact control for HGIII-sPLA2 inhibitor project, biochemical, QFRET; shares compounds with HGIII-sPLA2 inh; BODIPY FL product fluorescence interference; inhibition, % at 12.2 µM; 2,000 tested, 8.5% active; AID 743282, 2014;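 active = average inhibition above the solvent-only control mean plus 3 SD, cut at about 6% in these data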;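 also: 0% = DMSO with substrate plus product and 100% = DMSO with substrate alone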
Starred values were filed as active, the others as inactive. A selection: hits, their analogues and other compounds. The true share with any hit is near 2.5%.

What do the screens show for `CCOC(=O)CC1C(=O)NCCN1c1nc2ccc(C)cn2c(=O)c1/C=C1\SC(=S)N(CC(C)C)C1=O` (stereo unspecified)?
Bfl-1 A1 inh: 0.9; NTR1 ag: -1.8; Granule exo inh: 0.0; MC4R ag barr: 0.0; MC4R antagonist: 21.0

What do the screens show for `CCC(C)N(C(=O)CSc1nnc(-c2cc(OC)c(OC)c(OC)c2)o1)C(C)CC` (stereo unspecified)?
HGIII-sPLA2 inh: 1.5

What do the screens show for `CCCCn1c(-c2cccnc2)n[nH]c1=S`?
HGIII-sPLA2 inh: 22.0*; Bfl-1 A1 inh: 1.2; NTR1 ag: -0.5; Granule exo inh: 5.0; MC4R ag barr: -2.9; MC4R antagonist: 1.0; sPLA2 confirm: 9.4; 535nm interf: -5.0

Results for COC(=O)c1nc(NNC(=O)c2ccccc2)sc1-c1ccccc1 ?
HGIII-sPLA2 inh: 30.4*; Bfl-1 A1 inh: -0.8; NTR1 ag: 0.9; Granule exo inh: -14.4; MC4R ag barr: -2.5; MC4R antagonist: -2.7; sPLA2 confirm: 30.3*; 535nm interf: 0.3

What do the screens show for `CCn1c(SCC(=O)NC(=O)c2ccccc2OC)nc2ccccc21`?
HGIII-sPLA2 inh: 7.8; Bfl-1 A1 inh: 0.5; NTR1 ag: -0.4; Granule exo inh: -3.0; MC4R ag barr: -2.6; MC4R antagonist: 7.6

How did N=c1c(C(=O)NCc2ccco2)cc2c(=O)n3ccccc3nc2n1Cc1ccccc1 do in these assays?
HGIII-sPLA2 inh: -1.6; Bfl-1 A1 inh: -1.6; NTR1 ag: 4.3; Granule exo inh: 6.5; MC4R ag barr: 1.2; MC4R antagonist: -1.4

What do the screens show for `COc1ccccc1OCc1ccc(C(=O)N/N=C/c2ccco2)cc1`?
HGIII-sPLA2 inh: 0.8; Bfl-1 A1 inh: -2.0; NTR1 ag: -0.6; Granule exo inh: -3.5; MC4R ag barr: -1.5; MC4R antagonist: -6.1

What do the screens show for `Cc1ccc(NNC(=O)c2ccc(Cl)cc2)nn1`?
HGIII-sPLA2 inh: 47.3*; Bfl-1 A1 inh: -0.6; NTR1 ag: 2.0; Granule exo inh: 1.3; MC4R ag barr: -0.5; MC4R antagonist: -2.8; sPLA2 confirm: 72.9*; 535nm interf: 74.2*

How did CCC[C@H]1[C@@H](OC(=O)N2CCCC2)CC[C@@]23CCCN2C(=O)CCC[C@@H]13 do in these assays?
HGIII-sPLA2 inh: 0.0

What do the screens show for `CC1CCC(NC(=O)C(NS(=O)(=O)c2cccc3nsnc23)C(C)C)CC1` (stereo unspecified)?
HGIII-sPLA2 inh: 86.5*; Bfl-1 A1 inh: -1.3; NTR1 ag: -0.3; Granule exo inh: -0.8; MC4R ag barr: -1.3; MC4R antagonist: -0.3; sPLA2 confirm: -4.5; 535nm interf: -7.2

How did C[C@@H]1CCCCO[C@@H](CN(C)Cc2ccccc2)[C@@H](C)CN([C@H](C)CO)C(=O)c2cc(N(C)C)ccc2O1 do in these assays?
HGIII-sPLA2 inh: 23.6*; Granule exo inh: -4.1; MC4R ag barr: 2.8; MC4R antagonist: 5.1; sPLA2 confirm: 10.2; 535nm interf: -18.3

Results for C=CCN(C)CC#Cc1ccc(F)cc1 ?
HGIII-sPLA2 inh: 13.4
